TAG inh = reduces triacylglycerol accumulation in H9c2 cells; Nile Red lipid (TAG) fluorescence; cells loaded with 200 µM oleic acid; inhibition, % at 12.5 µM; 0.66% of 230,000 active; AID 651582;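 active means pattern-corrected inhibition of lipid staining of at least 50% with the nuclear-stain viability signal not falling by more than 50%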
Platelet DG rel = modulates dense granule release in human platelets; AID 1663; inhibition, %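 (compounds screened at 7.5 µM in platelet-rich plasma)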; 0.22% of 300,000 active; human platelet-rich plasma, SFLLRN dense granule ATP release, luminescence;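 active means mean replicate score, as percent of positive control, at or above 50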
STAT1 inh = inhibitors of IFN-gamma induced STAT1 signaling; NIH 3T3 STAT1-luciferase reporter, luminescence; inhibition, % at 5.5 µM; 0.35% of 200,000 active; AID 920;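 active means inhibition above a set limit, the mean inhibition across all tested compounds plus 3 SD, cut at about 34% in these data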
Lipid droplet = modulators of hepatic lipid droplet formation. AML12 mouse hepatocytes, oleate lipid droplets, BODIPY imaging. inhibition, % at 6.5 µM. 0.4% of 240,000 active;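 active means lipid droplet intensity inhibited by at least 50%, with more than 500 cells counted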
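Test system: AML12 hepatocytes (mouse); reagent: oleate loading, 100 µM; dosing: one dose, 6.5 µM compound; incubation: overnight exposure; signal: fluorescence imaging, 20x objective, two fields per well; read-out basis: % inhibition of corrected integrated BODIPY droplet signal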
STAT3 blocker = inhibitors of IL-6 induced STAT3 signaling. U3A cells, IL-6 STAT3-luciferase reporter, luminescence; host cell line lacks STAT1. inhibition, % at 5.5 µM. 0.89% of 190,000 active. AID 862;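 active means inhibition above the mean inhibition across all screened compounds plus 3 SD, cut at about 44% in these data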
PPC-1+TRAIL kill = PPC-1 cancer cell killing with TRAIL present | cell killing (% activity), % at 4 µM or 5 µM | AID 1443 | 0.41% of 220,000 active | PPC-1 cells + TRAIL, ATPLite viability luminescence;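 active means cell killing above 50% in the first pass at 4 µM, then a duplicate retest at 5 µM averaging 50% or more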
A number is an active result; 0 = inactive; - = no result given; ! = not active in a repeat. The list is not random: actives were taken first. Their share in the collection is about 1.5%.

SMILES	TAG inh	Platelet DG rel	STAT1 inh	Lipid droplet	STAT3 blocker	PPC-1+TRAIL kill
COc1cccc(S(=O)(=O)N(C)C[C@H]2Oc3ncc(Br)cc3C(=O)N([C@@H](C)CO)C[C@@H]2C)c1	0	-	-	-	-	-
O=C(/C(C=Nc1ccc(Br)cc1)=C(/O)c1ccco1)C(F)(F)F	0	0	0	0	0	60
COC(=O)C1=C(CN2CCCc3ccccc32)NC(=O)NC1c1ccc(F)cc1 (stereo unspecified)	-	0	60	-	91	0
CCC(Sc1nc(C)cc(C)n1)C(=O)Nc1nccs1 (stereo unspecified)	0	0	-	0	-	-
COc1ccc(NC(=O)NCCC2=CCCCC2)cc1	0	0	0	0	0	0
CCCCCCCCCC[n+]1cccc2c3ccccc3ccc21	0	0	51	0	87	0
Cc1ccccc1NC(=O)c1ccc(N/N=C/c2ccccc2O)c([N+](=O)[O-])c1	0	0	0	-	0	0
COc1ccc(C(=O)c2ccc(Cl)cc2)c2ccccc12	0	0	0	0	0	0
COc1ccc2cc(C3=CC(=O)CC(C)(C)C3=O)ccc2c1	0	-	-	-	-	-
OC(c1ccc(Cl)c(F)c1)c1ncc(-c2cccc3ccccc23)[nH]1 (stereo unspecified)	0	-	-	-	-	-
CCn1c(C)cc(C(=O)CN2C(=O)c3ccccc3S2(=O)=O)c1C	0	-	-	-	-	-
COc1cc(C(=O)N2CCCCC2c2cc(C(=O)Nc3ccccc3)no2)cc(OC)c1C (stereo unspecified)	0	-	-	-	-	-
CC(C)CNC(=O)C1(C)CCCN1C(=O)c1c(Cl)cccc1Cl (stereo unspecified)	0	-	-	-	-	-
Cc1c(C)c2cc(Cl)c(OCC(=O)Nc3ccccn3)cc2oc1=O	0	-	-	-	-	-
O=C(CN(c1cccc([N+](=O)[O-])c1)S(=O)(=O)c1ccccc1)NCc1ccccc1	-	57	0	0	0	0
CCOC(=O)N1CCN(Cc2nc3c(c(=O)n(C)c(=O)n3C)n2Cc2cccc3ccccc23)CC1	-	73	-	-	-	0
COC(=O)c1ccc2nc(NC(=O)C3CCCCC3)sc2c1	0	0	0	0	0	0
Cc1ccsc1CN(C)CC(=O)N(C)CC(=O)Nc1c(Cl)cccc1Cl	0	-	-	-	-	-
COc1cc2c(cc1OC)-c1cc(N3CCCCCC3)nc(=O)n1CC2	-	54	0	0	0	0
Cc1cccc(Nc2nc(N)nc(CCl)n2)c1C	80	0	-	0	-	0
CCCCOc1ccc(S(=O)(=O)NC(=O)C2(C)CCN2C(=O)CCc2ccccc2)cc1 (stereo unspecified)	0	-	-	-	-	-
Cc1ccccc1-c1noc(-c2ccc(O)cc2)n1	-	100	0	-	0	0
O=C(CSc1nnc2c3ccccc3c3ccccc3c2n1)Nc1ccccc1F	0	55	0	-	0	0
COc1ccc(OC)c(CN2CCN(C(=O)c3ccc(S(=O)(=O)N4CCCCCC4)cc3)CC2)c1	0	-	-	-	-	-
COc1ccc(-c2cc3ccc(O)cc3oc2=O)cc1OC	-	71	-	0	-	-
SMILES	TAG inh	Platelet DG rel	STAT1 inh	Lipid droplet	STAT3 blocker	PPC-1+TRAIL kill
CC(=O)Nc1sc2c(c1-c1nc3ccccc3s1)CN(C(C)C)CC2	78.3	-	-	-	-	-
CC(C)(C)c1ccc(CC(=O)N2CCC2(C)C(=O)NCc2cccc3ccccc23)cc1 (stereo unspecified)	0	-	-	-	-	-
CCOc1ccc(CCNC(=O)Cn2ccc3ccccc3c2=O)cc1OCC	0	0	0	50.0	0	0
CC(=O)NC(c1ccc(C)cc1)c1cc(Cl)c2cccnc2c1O (stereo unspecified)	50	0	-	0	-	-
CCC(=O)N1CCc2cc(S(=O)(=O)NC(C(=O)NC3CCCc4ccccc43)C(C)C)ccc21 (stereo unspecified)	-	0	0	0	0	62
CC(C)CCN1C(=O)c2ccc(C(=O)NCC3CCCO3)cc2C1=O (stereo unspecified)	0	0	0	0	0	0
COc1cc(NC(=O)N2CCc3nc(NCc4cccc(Oc5ccccc5)c4)ncc3C2)cc(OC)c1OC	0	-	-	-	-	-
O[C@H]1CN(CC2CCCCC2)[C@@H](c2ccccc2)C[C@@H]1n1cc(C2CC2)nn1	0	-	-	-	-	-
COc1cc2c(cc1OC)-c1cc(Nc3ccc4c(c3)OCCO4)nc(=O)n1CC2	0	51	0	0	0	0
O=c1c2ccccc2cnn1CCOc1ccccc1	-	0	44	0	90	0
CC(C)C#Cc1cnc2c(c1)C(=O)N([C@H](C)CO)C[C@@H](C)[C@H](CN(C)C(=O)Nc1ccccc1F)O2	0	-	-	-	-	-
Cc1cccc(/C=N/Nc2cc(N3CCOCC3)nc(N3CCOCC3)n2)c1	-	0	0	130	0	0
COc1cc(OC)c2ccc(=O)oc2c1C(CCN1CCN(c2ccccc2)CC1)c1ccc(N(C)C)cc1 (stereo unspecified)	0	0	-	0	-	0
Cc1cc(NC(=O)CSCC(=O)Nc2ccccc2N2CCCCC2)no1	0	50	-	-	-	-
O=C(C/C=N\O)Nc1ccc(Oc2ccccc2)cc1	0	0	0	0	0	0
CCOC(=O)C1CCN(C(=O)CCc2nnc3ccc(NCc4ccco4)nn23)CC1	-	70	-	0	-	-
Oc1ccc(N=Nc2ccc3c(c2)OCCO3)c2ncccc12	79	0	-	0	-	0
NC1=C(Cl)C(=O)c2ccc(S(N)(=O)=O)cc2C1=O	0	-	-	-	-	-
CC(C)CC(=O)Nc1cccc(-c2cn3ccsc3n2)c1	0	0	0	0	0	0
CC(C)N1C[C@@]23C=C[C@@H](O2)C(C(=O)OCc2ccccc2)[C@H]3C1=O (stereo partly specified)	0	56.3	0	-	0	0
CCOC(=O)Oc1c(OC)cc(C(=O)O[C@@H]2C[C@@H]3CN4CCc5c([nH]c6cc(OC)ccc56)[C@H]4C[C@@H]3[C@H](C(=O)OC)[C@H]2OC)cc1OC	60	-	-	-	-	-
Cc1cccc(C)c1Cn1c(C)c(C(=O)NCc2ccc([N+](=O)[O-])cc2)sc1=O	0	-	-	-	-	-
Cc1ccccc1-c1cnc(C(O)c2ccc(F)cc2C)[nH]1 (stereo unspecified)	0	-	-	-	-	-
COc1ccc(C(=O)N/N=C/c2cc(Br)ccc2O)cc1OC	56	0	-	0	-	0
CCOC(=O)C1(C)CCCCCN1C(=O)c1csnn1 (stereo unspecified)	0	-	-	-	-	-
SMILES	TAG inh	Platelet DG rel	STAT1 inh	Lipid droplet	STAT3 blocker	PPC-1+TRAIL kill
COc1cc(OC)c2cc(C(=O)N/N=C/c3cccc(OC)c3O)[nH]c2c1	55	0	-	0	-	0
Cn1ncc2c(O/N=C(\N)c3ccc(C(F)(F)F)cc3)ncnc21	86	0	-	0	-	0
c1ccc(/N=C2\N=C(Nc3ccccn3)c3ccccc32)nc1	51	0	-	-	-	-
Oc1ccc(N=Nc2ccc3ccccc3c2)cc1	-	54	-	0	-	-
CCCCn1c(N)c(-c2nc3ccccc3s2)c2c([N+](=O)[O-])nn(C)c(=O)c21	-	0	0	0	0	0
Cc1ccc(C(=O)Oc2oc(-c3ccccc3)nc2C=Nc2ccc(N(C)C)cc2)cc1	0	0	0	0	0	56
COc1cc2c(cc1OC)-c1cc(Nc3ccccc3Br)nc(=O)n1CC2	-	94	-	0	-	-
COc1ccc(NC(=O)CCCN2C(=O)C3CC=CCC3C2=O)cc1 (stereo unspecified)	0	0	-	0	-	-
COc1cc(/C=C\C(=O)NCc2ccc3[nH]c(C)cc3c2)cc(OC)c1OC	0	0	0	0	0	0
COc1cccc(NC(=O)N(C)C[C@@H]2OCc3cnnn3CCCC(=O)N([C@@H](C)CO)C[C@H]2C)c1	0	-	-	-	-	-
